# Reference: ChEMBL document CHEMBL2176913, “Haloarene derivatives of carbamazepine with reduced bioactivation liabilities: 2-monohalo and 2,8-dihalo derivatives” (J Med Chem, 2012)
# Tests used:
# [1] = test system: Hepatocyte; assay: Stability in Wistar rat hepatocytes assessed as metabolite formation at >200 uM incubated for 6 hrs by HPLC and LC-MS/Ms method; format: ADME, cell-based
# Outline: (§1)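 Male rat hepatocytes were isolated by collagenase perfusion (≥80% viable) and suspended at 2 × 10^6 cells/mL. They were incubated 6 h at 37 °C with substrate at typically 50–1000 μM, added in methanol (1% final volume); one analogue was tested only at 50 and 200 μM, added in acetonitrile. The reaction was stopped with acetonitrile, and the supernatant was concentrated and analysed by HPLC-UV and ESI LC–MS.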
# [2] = test system: Hepatocyte; assay: Drug metabolism in Wistar rat hepatocytes assessed as ratio of O-sulfonate I metabolite level to parent compound level at 50 uM incubated for 6 hrs by HPLC and LC-MS/Ms method; format: ADME, cell-based
# Outline: (§2)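 Hepatocytes freshly isolated from male rat liver by two-step collagenase perfusion; only cells with ≥80% viability (trypan blue) were used. Cells at 2 × 10^6 cells/mL were shaken at 37 °C for 6 h with substrate at 50 μM, added in methanol (1% final volume). Reactions were stopped with acetonitrile. Metabolites were identified against authentic standards and by ESI LC–MS. Ratios are metabolite:parent compound.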
# [3] = test system: Hepatocyte; assay: Drug metabolism in Wistar rat hepatocytes assessed as ratio of 10,11-epoxide metabolite level to parent compound level at 50 uM incubated for 6 hrs by HPLC and LC-MS/Ms method; format: ADME, cell-based; outline: as §2
# [4] = test system: Hepatocyte; assay: Stability in Wistar rat hepatocytes assessed as 10,11-epoxide N-glucuronide metabolite formation at 100 uM incubated for 6 hrs by HPLC and LC-MS/Ms method; format: ADME, cell-based; outline: as §1
# [5] = test system: Hepatocyte; assay: Drug metabolism in Wistar rat hepatocytes assessed as ratio of N-glucuronide metabolite level to parent compound level at 50 uM incubated for 6 hrs by HPLC and LC-MS/Ms method; format: ADME, cell-based; outline: as §2
# [6] = test system: Hepatocyte; assay: Drug metabolism in Wistar rat hepatocytes assessed as ratio of O-sulfonate II metabolite level to parent compound level at 50 uM incubated for 6 hrs by HPLC and LC-MS/Ms method; format: ADME, cell-based; outline: as §2
# [7] = test system: Liver microsomes; assay: Stability in human liver microsomes assessed as diol formation at 50 uM incubated for 60 mins by HPLC and LC-MS/Ms method; format: ADME, Microsome; conditions: 1 h
# Outline: (§3)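 Pooled human liver microsomes (150 donors, both sexes), 1 mg/mL protein, with substrate at 50 μM and NADPH at 1 mM. Incubated in 0.1 M potassium phosphate, pH 7.4, for 60 min at 37 °C; controls lacked NADPH. The reaction was stopped with ice-cold acetonitrile, and the supernatant was dried, reconstituted in methanol/water and analysed by HPLC-UV and ESI LC–MS (4000 Qtrap).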
# [8] = test system: Liver microsomes; assay: Drug metabolism in human liver microsomes assessed as 10,11 epoxidation level at 50 uM incubated for 60 mins by HPLC and LC-MS/Ms method; format: ADME, Microsome; conditions: 1 h; outline: as §3
# [9] = Drug metabolism in human liver microsomes assessed as compound turnover at 50 uM incubated for 60 mins by HPLC and LC-MS/Ms method; format: ADME, Microsome; conditions: read-out: Drug metabolism; outline: as §3
# [10] = test system: Liver microsomes; assay: Stability in human liver microsomes assessed as dioxygenated metabolite formation at 50 uM incubated for 60 mins by HPLC and LC-MS/Ms method; format: ADME, Microsome; conditions: 1 h; outline: as §3
# [11] = test system: Liver microsomes; assay: Stability in human liver microsomes assessed as oxidative defluorination at 50 uM incubated for 60 mins by HPLC and LC-MS/Ms method; format: ADME, Microsome; conditions: 1 h; outline: as §3
# [12] = test system: Hepatocyte; assay: Drug metabolism in Wistar rat hepatocytes assessed as ratio of epoxide N-glucuronide metabolite level to parent compound level at 50 uM incubated for 6 hrs by HPLC and LC-MS/Ms method; format: ADME, cell-based; outline: as §2
# [13] = test system: Hepatocyte; assay: Stability in Wistar rat hepatocytes assessed as 10,11-epoxide N-glucuronide metabolite formation at 500 uM incubated for 6 hrs by HPLC and LC-MS/Ms method; format: ADME, cell-based; outline: as §1
# [14] = test system: Hepatocyte; assay: Stability in Wistar rat hepatocytes assessed as 10,11-epoxide N-glucuronide metabolite formation at 200 uM incubated for 6 hrs by HPLC and LC-MS/Ms method; format: ADME, cell-based; outline: as §1
# [15] = test system: Hepatocyte; assay: Drug metabolism in Wistar rat hepatocytes assessed as GSH adduct formation at 50 uM incubated for 6 hrs by HPLC and LC-MS/Ms method; format: ADME, cell-based; outline: as §2
# [16] = test system: Hepatocyte; assay: Stability in Wistar rat hepatocytes assessed as 10,11-epoxide N-glucuronide metabolite formation at 1 mM incubated for 6 hrs by HPLC and LC-MS/Ms method; format: ADME, cell-based; conditions: 1000 µM; outline: as §1
Stability [1],Stability [2],Ratio [3],Stability [4],Ratio [5],Stability [6],Stability [7],Drug metabolism [8],"metabolised at 1 h, 50 µM [9]",Stability [10],Stability [11],Ratio [12],Stability [13],Ratio [6],Stability [14],Ratio [2],Drug metabolism [15],Stability [16],Structure (SMILES)
Stable,Stable,0.19,Stable,0.27,Stable,–,–,–,–,–,–,–,–,–,–,–,–,NC(=O)N1c2ccc(Br)cc2C=Cc2cc(Br)ccc21
–,Stable,–,–,–,Stable,–,–,–,–,–,–,–,–,–,–,–,–,NC(=O)N1c2ccccc2C=Cc2cc(Br)ccc21
Stable,Stable,0.14,–,0.22,Stable,–,–,–,–,–,0.21,–,–,Stable,–,–,–,NC(=O)N1c2ccc(Cl)cc2C=Cc2cc(Cl)ccc21

# More lines, now with the values behind:
Structure (SMILES),Stability [1],Stability [2],Ratio [3],Stability [4],Ratio [5],Stability [6],Stability [7],Drug metabolism [8],"metabolised at 1 h, 50 µM [9]",Stability [10],Stability [11],Ratio [12],Stability [13],Ratio [6],Stability [14],Ratio [2],Drug metabolism [15],Stability [16]
NC(=O)N1c2ccc(F)cc2C=Cc2cc(F)ccc21,Stable,Stable,0.07,–,0.18,Stable,Stable,Active,1%,Stable,Stable,0.02,Stable,–,–,–,–,–
NC(=O)N1c2ccccc2C=Cc2cc(F)ccc21,Stable,Stable,0.28,–,0.784,–,–,–,–,–,–,0.15,–,0.41,Stable,–,–,–
NC(=O)N1c2ccccc2C=Cc2cc(Cl)ccc21,Stable,Stable,0.21,–,2.04,Stable,–,–,–,–,–,0.11,Stable,–,–,–,–,–
NC(=O)N1c2ccccc2C=Cc2ccccc21 [CARBAMAZEPINE],Stable,–,0.52,–,0.63,–,Stable,Active,1%,Stable,–,0.24,–,0.32,–,0.08,Active,Stable
